Measured values from ChEMBL document CHEMBL1125386, “Small atrial natriuretic peptide analogues: design, synthesis, and structural requirements for guanylate cyclase activation” (J Med Chem, 1992).

What was measured:
Oryctolagus cuniculus = species on record: Oryctolagus cuniculus; assay: In vitro vasorelaxant potency at dose 10 e -8 to 10 e-4 M using rabbit aortic rings precontracted with histamine; assay type: functional; conditions: Aorta
How it was run: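 Rabbit aortic rings (4–5 mm) in Krebs-Henseleit buffer, gassed 95:5 O2/CO2, pH 7.4, isometric tension, baseline 2 g held 2 h. Rings contracted with 3 μM histamine, then six cumulative half-log peptide increments over 90 min, range 10⁻⁸ to 10⁻⁴ M. Triplicate determinations.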

[1] = (§1) In vitro Biological half-life in crude homogenate of rabbit renal cortex; assay type: ADME, Oryctolagus cuniculus
[2] = tested on: Atrial natriuretic peptide receptor 1 (Oryctolagus cuniculus); assay: Binding affinity towards the low-affinity site atrionatriuretic peptide receptor 1 of rabbit adrenal membrane
[3] = as §1; assay type: ADME, tissue-based, Oryctolagus cuniculus

In the case of CC[C@H](C)[C@@H]1NC(=O)[C@H](CCCN=C(N)N)NC(=O)CNC(=O)CNC(=O)[C@H](Cc2ccccc2)NC(=O)[C@@H](NC(=O)[C@H](CO)NC(=O)[C@@H](N)CO)CSSC[C@@H](C(=O)O)NC(=O)[C@H](CCCN=C(N)N)NC(=O)[C@H](Cc2ccccc2)NC(=O)[C@H]([C@@H](C)CC)NC(=O)[C@H](CCCN=C(N)N)NC(=O)[C@H](CC(=O)O)NC1=O, the EC50 (Oryctolagus cuniculus) is reported as 2 µM and the half-life [1] is reported as under 2 min.
For CC[C@H](C)[C@@H]1NC(=O)[C@@H](CCCN=C(N)N)NC(=O)CNC(=O)CNC(=O)[C@@H](Cc2ccccc2)NC(=O)C(C)NC(=O)[C@H](NC(=O)[C@H](CO)NC(=O)[C@@H](N)CO)CSSC[C@H](C(=O)N[C@H](Cc2ccccc2)C(=O)N[C@H](CCCN=C(N)N)C(=O)O)NC(=O)[C@@H]([C@@H](C)CC)NC(=O)[C@H](CCCN=C(N)N)NC(=O)[C@@H](CC(=O)O)NC1=O (stereo in doubt), the KL [2] was 710 nM, the half-life [3] was 5.3 min and the EC50 (Oryctolagus cuniculus) was 0.36 µM.
